Assays:
Assay type in all cases: functional, cell-based
A549 = experiment: Antiproliferative activity against human A549 cells after 48 hrs by MTT assay; settings: A549, 48 h
How it was run: (§1)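 Cells seeded in 96-well plates and exposed to compounds for 48 h at 37 °C, 5% CO2. MTT (0.5 mg/mL) then added for 4 h. Supernatant removed, formazan dissolved in DMSO, and OD read at 570 nm. Cisplatin served as positive control.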

Raji = experiment: Antiproliferative activity against human Raji cells after 48 hrs by MTT assay
How it was run: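 Human B-lymphoma Raji line kept in RPMI-1640 with 10% FBS and 100 U/mL penicillin at 37 °C, 5% CO2, humidified. Cells were plated in 96 wells and treated with compounds for 48 h. MTT (0.5 mg/mL) was added for 4 h, then formazan was taken up in DMSO after supernatant removal and read at 570 nm. Cisplatin served as positive control.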

SGC-7901 = experiment: Antiproliferative activity against human SGC7901 cells after 48 hrs by MTT assay; settings: SGC-7901, 48 h; how it was run: as §1
HeLa = experiment: Antiproliferative activity against human HeLa cells after 48 hrs by MTT assay; how it was run: as §1

Structure (SMILES) | IC50 (A549) [µM] | IC50 (Raji) [µM] | IC50 (SGC-7901) [µM] | IC50 (HeLa) [µM]
CCOC(=O)[C@]1(C)CCC[C@@]2(C)[C@@H]3CC[C@@]4(C)C[C@]3(CC[C@@H]21)[C@@H]1CN(c2ccc(Br)cc2)N=C14 | > 50 | > 50 | > 50 | > 50
CCOC(=O)[C@]1(C)CCC[C@@]2(C)[C@@H]3CC[C@@]4(C)C[C@]3(CC[C@@H]21)[C@@H]1CN(c2ccccc2C)N=C14 | > 50 | 19.9 | > 50 | > 50
CCOC(=O)[C@]1(C)CCC[C@@]2(C)[C@@H]3CC[C@@]4(C)C[C@]3(CC[C@@H]21)[C@@H]1CN(c2cccc(C)c2)N=C14 | > 50 | > 50 | > 50 | > 50
CCOC(=O)[C@]1(C)CCC[C@@]2(C)[C@@H]3CC[C@@]4(C)C[C@]3(CC[C@@H]21)[C@@H]1CN(c2ccc(OC)cc2)N=C14 | 17.8 | 12.2 | 34 | 31.2
CCOC(=O)[C@]1(C)CCC[C@@]2(C)[C@@H]3CC[C@@]4(C)C[C@]3(CC[C@@H]21)[C@@H]1CN(c2cccc([N+](=O)[O-])c2)N=C14 | > 50 | > 50 | > 50 | > 50
CCOC(=O)[C@]1(C)CCC[C@@]2(C)[C@@H]3CC[C@@]4(C)C[C@]3(CC[C@@H]21)[C@@H]1CN(c2ccc(F)cc2F)N=C14 | > 50 | 13.5 | > 50 | > 50
CCOC(=O)[C@]1(C)CCC[C@@]2(C)[C@@H]3CC[C@@]4(C)C[C@]3(CC[C@@H]21)[C@@H]1CN(c2cc(F)ccc2F)N=C14 | 20.2 | 27.4 | > 50 | > 50
CCOC(=O)[C@]1(C)CCC[C@@]2(C)[C@@H]3CC[C@@]4(C)C[C@]3(CC[C@@H]21)[C@@H]1CN(c2cccc(Cl)c2Cl)N=C14 | > 50 | 22.1 | > 50 | > 50
CCOC(=O)[C@]1(C)CCC[C@@]2(C)[C@@H]3CC[C@@]4(C)C[C@]3(CC[C@@H]21)[C@@H]1CN(c2ccc(Cl)cc2Cl)N=C14 | > 50 | 22.9 | > 50 | > 50
CCOC(=O)[C@]1(C)CCC[C@@]2(C)[C@@H]3CC[C@@]4(C)C[C@]3(CC[C@@H]21)[C@@H]1CN(c2cc(Cl)ccc2Cl)N=C14 | > 50 | 25.6 | > 50 | > 50
CCOC(=O)[C@]1(C)CCC[C@@]2(C)[C@@H]3CC[C@@]4(C)C[C@]3(CC[C@@H]21)[C@@H]1CN(c2c(Cl)cccc2Cl)N=C14 | 11.6 | > 50 | > 50 | > 50
CCOC(=O)[C@]1(C)CCC[C@@]2(C)[C@@H]3CC[C@@]4(C)C[C@]3(CC[C@@H]21)[C@@H]1CN(c2ccc(Cl)c(Cl)c2)N=C14 | > 50 | > 50 | > 50 | > 50
CCOC(=O)[C@]1(C)CCC[C@@]2(C)[C@@H]3CC[C@@]4(C)C[C@]3(CC[C@@H]21)[C@@H]1CN(c2cc(Cl)cc(Cl)c2)N=C14 | > 50 | > 50 | > 50 | 24.6
CCOC(=O)[C@]1(C)CCC[C@@]2(C)[C@@H]3CC[C@@]4(C)C[C@]3(CC[C@@H]21)[C@@H]1CN(c2cccc(C)c2C)N=C14 | > 50 | 8.82 | 31.9 | > 50
CCOC(=O)[C@]1(C)CCC[C@@]2(C)[C@@H]3CC[C@@]4(C)C[C@]3(CC[C@@H]21)[C@@H]1CN(c2ccc(C)cc2C)N=C14 | > 50 | 11.2 | 28.5 | > 50
CCOC(=O)[C@]1(C)CCC[C@@]2(C)[C@@H]3CC[C@@]4(C)C[C@]3(CC[C@@H]21)[C@@H]1CN(c2cc(C)ccc2C)N=C14 | > 50 | 12.6 | 22.5 | 30.3
CCOC(=O)[C@]1(C)CCC[C@@]2(C)[C@@H]3CC[C@@]4(C)C[C@]3(CC[C@@H]21)[C@@H]1CN(c2ccc(C)c(C)c2)N=C14 | > 50 | 8.36 | 32.5 | > 50
CCOC(=O)[C@]1(C)CCC[C@@]2(C)[C@@H]3CC[C@@]4(C)C[C@]3(CC[C@@H]21)[C@@H]1CN(c2cc(C)cc(C)c2)N=C14 | > 50 | > 50 | > 50 | > 50
CCOC(=O)[C@]1(C)CCC[C@@]2(C)[C@@H]3CC[C@@]4(C)C[C@]3(CC[C@@H]21)c1cnn(-c2ccccc2)c14 | 25.4 | 11.4 | 17.6 | 42.5
